In ChEMBL document CHEMBL1154066, “Synthesis, physicochemical properties and antimicrobial activity of some new benzimidazole derivatives” (2009):
≈ marks a conversion by molar mass, not a printed value.

Key:
Candida albicans [1] = experiment: Antifungal activity against Candida albicans MTCC 1637 at 300 ug/disk after 7 days by disk diffusion method; type: functional; settings: MTCC 1637, 168 h, read-out: IZ
Procedure, shortened: (§1)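 Disc diffusion on Mueller–Hinton agar seeded with a standardized suspension, following NCCLS. Sterile 6 mm paper discs held 300 µg of test compound, amphotericin B at 10 µg as reference, or DMSO alone as negative control. Plates were incubated at 28 ± 2 °C for 7 days. Inhibition zone diameters (mm) were measured in triplicate and scored as 10–15, 16–21 or 22–28 mm.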

Aspergillus flavus [2] = experiment: Antifungal activity against Aspergillus flavus at 300 ug/disk after 7 days by disk diffusion method; type: functional; settings: 168 h, read-out: IZ; procedure, shortened: as §1
Escherichia coli = experiment: Antibacterial activity against Escherichia coli ATCC 25922 after 20 hrs by two fold dilution method; type: functional; settings: ATCC 25922, 20 h
Procedure, shortened: (§2)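 Twofold agar dilution in Mueller–Hinton agar. Compounds were dissolved in DMSO and diluted into the medium at final 128–1 µg/mL. The inoculum was 10^4 CFU/plate, and a medium-plus-DMSO plate served as negative control. Plates were incubated at 35 °C for 20 h. MIC was taken as the lowest concentration giving complete growth inhibition. Experiments were run three times.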

Staphylococcus aureus = experiment: Antibacterial activity against Staphylococcus aureus ATCC 29213 after 20 hrs by two fold dilution method; type: functional; settings: ATCC 29213, 20 h; procedure, shortened: as §2
Streptococcus mutans = experiment: Antibacterial activity against Streptococcus mutans MTCC 890 after 20 hrs by two fold dilution method; type: functional; settings: MTCC 890, 20 h; procedure, shortened: as §2
Pseudomonas aeruginosa = experiment: Antibacterial activity against Pseudomonas aeruginosa MTCC 741 after 20 hrs by two fold dilution method; type: functional; settings: MTCC 741, 20 h; procedure, shortened: as §2
Bacillus subtilis = experiment: Antibacterial activity against Bacillus subtilis MTCC 121 after 20 hrs by two fold dilution method; type: functional; settings: MTCC 121, 20 h; procedure, shortened: as §2
Salmonella typhi = experiment: Antibacterial activity against Salmonella typhi MTCC 733 after 20 hrs by two fold dilution method; type: functional, Salmonella enterica subsp. enterica serovar Typhi; settings: Salmonella enterica, MTCC 733, 20 h
Procedure, shortened: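 Twofold agar dilution in Mueller–Hinton agar. Compounds dissolved in DMSO and diluted into medium to final 128–1 µg/mL; medium with DMSO at the same dilution as negative control. Inoculum 10^4 CFU/plate; incubated 35 °C for 20 h. MIC taken as lowest concentration giving complete growth inhibition, in µg/mL. Ampicillin and ciprofloxacin as references; three independent experiments.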

Aspergillus niger [3] = experiment: Antifungal activity against Aspergillus niger at 300 ug/disk after 7 days by disk diffusion method; type: functional; settings: 168 h, read-out: IZ; procedure, shortened: as §1
Aspergillus flavus [4] = experiment: Antifungal activity against Aspergillus flavus at 10 ug/disk after 7 days by disk diffusion method; type: functional; settings: 168 h, read-out: IZ
Candida albicans [5] = experiment: Antifungal activity against Candida albicans MTCC 1637 at 10 ug/disk after 7 days by disk diffusion method; type: functional; settings: MTCC 1637, 168 h, read-out: IZ
Aspergillus niger [6] = experiment: Antifungal activity against Aspergillus niger at 10 ug/disk after 7 days by disk diffusion method; type: functional; settings: 168 h, read-out: IZ

| Structure (SMILES) | zone of inhibition at 300 µg/disc (Candida albicans [1]) [mm] | zone of inhibition at 300 µg/disc (Aspergillus flavus [2]) [mm] | MIC (Escherichia coli) [µg/mL] | MIC (Staphylococcus aureus) [µg/mL] | MIC (Streptococcus mutans) [µg/mL] | MIC (Pseudomonas aeruginosa) [µg/mL] | MIC (Bacillus subtilis) [µg/mL] | MIC (Salmonella typhi) [µg/mL] | zone of inhibition at 300 µg/disc (Aspergillus niger [3]) [mm] | zone of inhibition at 10 µg/disc (Aspergillus flavus [4]) [mm] | zone of inhibition at 10 µg/disc (Candida albicans [5]) [mm] | zone of inhibition at 10 µg/disc (Aspergillus niger [6]) [mm] |
| --- | --- | --- | --- | --- | --- | --- | --- | --- | --- | --- | --- | --- |
| Cc1nnc(Cn2cnc3ccccc32)o1 | 16 | 16 | 16 (≈ 74.7 µM) | 16 (≈ 74.7 µM) | 16 (≈ 74.7 µM) | > 128 | 16 (≈ 74.7 µM) | 32 (≈ 149 µM) | 16 | – | – | – |
| CCc1nnc(Cn2cnc3ccccc32)o1 | 10 | 10 | 16 (≈ 70.1 µM) | 32 (≈ 140 µM) | 16 (≈ 70.1 µM) | > 128 | 32 (≈ 140 µM) | 64 (≈ 280 µM) | < 10 | – | – | – |
| Cc1nc2ccccc2n1Cc1nnc(-c2ccccc2Cl)o1 | 16 | 16 | > 128 | – | 16 (≈ 49.3 µM) | – | – | 32 (≈ 98.5 µM) | 16 | – | – | – |
| Cc1nnc(Cn2c(C)nc3ccccc32)o1 | 22 | 16 | 64 (≈ 280 µM) | 4 (≈ 17.5 µM) | 8 (≈ 35 µM) | 64 (≈ 280 µM) | 4 (≈ 17.5 µM) | 16 (≈ 70.1 µM) | 16 | – | – | – |
| Oc1ccccc1-c1nnc(Cn2cnc3ccccc32)o1 | – | – | 64 (≈ 219 µM) | 32 (≈ 109 µM) | – | 64 (≈ 219 µM) | – | 16 (≈ 54.7 µM) | – | – | – | – |
| COc1ccccc1-c1nnc(Cn2c(C)nc3ccccc32)o1 | 16 | 16 | 64 (≈ 200 µM) | 8 (≈ 25 µM) | 8 (≈ 25 µM) | 64 (≈ 200 µM) | 4 (≈ 12.5 µM) | 16 (≈ 49.9 µM) | 16 | – | – | – |
| ClCc1nnc(Cn2cnc3ccccc32)o1 | 16 | 10 | – | 16 (≈ 64.3 µM) | 16 (≈ 64.3 µM) | 32 (≈ 129 µM) | 32 (≈ 129 µM) | 64 (≈ 257 µM) | 10 | – | – | – |
| ClCCc1nnc(Cn2cnc3ccccc32)o1 | 16 | 10 | – | 16 (≈ 60.9 µM) | – | 32 (≈ 122 µM) | 16 (≈ 60.9 µM) | 64 (≈ 244 µM) | 16 | – | – | – |
| Cc1nc2ccccc2n1Cc1nnc(-c2ccccc2O)o1 | – | – | 32 (≈ 104 µM) | – | 8 (≈ 26.1 µM) | – | 16 (≈ 52.2 µM) | 32 (≈ 104 µM) | – | – | – | – |
| COc1ccc(-c2nnc(Cn3cnc4ccccc43)o2)cc1 | 16 | < 10 | 64 (≈ 209 µM) | 16 (≈ 52.2 µM) | 16 (≈ 52.2 µM) | 32 (≈ 104 µM) | 32 (≈ 104 µM) | 32 (≈ 104 µM) | < 10 | – | – | – |
| C[C@@H]1[C@H](O)[C@@H](C)/C=C/C=C/C=C/C=C/C=C/C=C/C=C/[C@H](O[C@@H]2O[C@H](C)[C@@H](O)[C@H](N)[C@@H]2O)C[C@@H]2O[C@](O)(C[C@@H](O)C[C@@H](O)[C@H](O)CC[C@@H](O)C[C@@H](O)CC(=O)O[C@H]1C)C[C@H](O)[C@H]2C(=O)O [AMPHOTERICIN B] | – | – | – | – | – | – | – | – | – | 22 | 22 | 22 |
| CC1(C)S[C@@H]2[C@H](NC(=O)[C@H](N)c3ccccc3)C(=O)N2[C@H]1C(=O)O [AMPICILLIN] | – | – | 4 (≈ 11.4 µM) | 2 (≈ 5.72 µM) | 2 (≈ 5.72 µM) | > 128 | 2 (≈ 5.72 µM) | > 128 | – | – | – | – |
| O=C(O)c1cn(C2CC2)c2cc(N3CCNCC3)c(F)cc2c1=O [CIPROFLOXACIN] | – | – | ≤ 1 | ≤ 1 | – | – | ≤ 1 | – | – | – | – | – |
